Screening data deposited in PubChem by The Scripps Research Institute Molecular Screening Center.
LEDGF integ inh = blocks HIV-1 LEDGF/p75-dependent DNA integration; TR-FRET IN-LEDGF/p75 DNA integration, Eu/Cy5; inhibition, % at 3.7 µM; hit rate 0.64% among 370,000; AID 743269;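 active = inhibition above the screen-wide mean plus 3 SD, cut at about 13% in these data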;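 note: signal is the Cy5 over europium emission ratio at 671 and 618 nm; 0% = plate median of compound wells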
MBD2 inh = inhibitors of human MBD2 binding to methylated oligonucleotide; Q9UBB5; TR-FRET; inhibition, % at 4.4 µM; hit rate 0.31% among 370,000; in the data active = inhibition above about 13%
Target sequence (Q9UBB5 whole entry, looked up): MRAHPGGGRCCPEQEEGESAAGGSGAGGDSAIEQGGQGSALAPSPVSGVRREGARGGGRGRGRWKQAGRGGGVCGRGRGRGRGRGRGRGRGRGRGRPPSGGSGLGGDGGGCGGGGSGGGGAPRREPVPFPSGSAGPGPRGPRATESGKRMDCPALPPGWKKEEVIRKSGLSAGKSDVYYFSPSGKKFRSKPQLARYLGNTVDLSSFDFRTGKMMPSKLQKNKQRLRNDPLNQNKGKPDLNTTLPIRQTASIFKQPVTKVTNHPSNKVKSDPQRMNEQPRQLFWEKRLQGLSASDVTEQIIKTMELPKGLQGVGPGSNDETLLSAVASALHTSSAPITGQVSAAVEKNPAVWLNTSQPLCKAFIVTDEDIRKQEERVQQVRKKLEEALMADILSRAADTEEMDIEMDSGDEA
UHRF1 MBD2 ctr = human UHRF1 methylated DNA binding inhibitors; UHRF1 binding to methylated oligo, TR-FRET; Q96T88; hit rate 0.75% among 370,000; inhibition, % at 4.4 µM; AID 687016;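 note: UHRF1 SRA domain binding a hemimethylated CpG hairpin DNA probe; 0% = median of test compound wells and 100% = reference inhibitor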
core dimer inh = blocks dimerization of HCV core protein; inhibition, % at 5 µM; TR-FRET GST/Flag-core106 dimerization, 1536-well; hit rate 0.33% among 300,000;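 active = inhibition above the mean of all tested compounds plus 3 SD, set per screening campaign, cut at about 45% in these data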
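assay system = GST-tagged and Flag-tagged HCV core protein residues 1-106 | controls = unlabelled core106 and no-GST-core106 wells | incubation = compound-protein-antibody incubation 4 h at 22.5 °C | probe or stimulus = Eu donor and XL665 acceptor anti-tag antibodies | read-out = % inhibition based on acceptor/donor emission ratio | signal = TR-FRET 671 and 617 nm emission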
TDP2 inh = TDP2 (human) inhibition, absorbance primary screen. O95551. recombinant TDP2, T5PNP hydrolysis, p-nitrophenol absorbance 415 nm. inhibition, % at 12.8 µM. hit rate 0.34% among 370,000;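 active = inhibition above the mean of all tested compounds plus 3 SD, set per campaign, cut at about 25% in these data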;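 note: 0% = DMSO with enzyme and 100% = buffer with substrate but no TDP2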
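System – recombinant human TDP2 · Quantity – TDP2 enzyme at 120 nM final · Doses – single concentration, 12.8 µM nominal, with 1% DMSO · Incubation – 2 h at 37 °C · Measured by – epi absorbance of p-nitrophenol freed from T5PNP by hydrolysis · Read-out – % inhibition relative to enzyme-containing and enzyme-free wells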
UHRF1 ctr MBD2 = counter-screen for MBD2 inhibitors: human UHRF1 methylated DNA binding inhibitors. shares compounds with MBD2 inh. UHRF1 binding to methylated oligonucleotide, TR-FRET. inhibition, % at 4.4 µM. hit rate 25% among 1,000;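 note: UHRF1 SRA domain binding a labeled hemimethylated CpG hairpin DNA; 0% = vehicle only and 100% = reference inhibitor with vehicle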
MBD2 confirm = MBD2-DBD methyl-DNA binding inhibition, TR-FRET confirmation; shares compounds with MBD2 inh; TR-FRET MBD2-DBD binding to methylated oligonucleotide; inhibition, % at 4.4 µM; hit rate 26% among 1,000; AID 720531; in the data active = inhibition above about 14%
* hit, by the source's call; / = not tested or not shown; ! = repeats disagree. In the library only some 1.8% were active in any assay of this set; here they are far more common. Cut-off read from the data, not from the text of the source, unless noted: active = inhibition above about 21%; inactive = the rest.

SMILES	LEDGF integ inh	MBD2 inh	UHRF1 MBD2 ctr	core dimer inh	TDP2 inh	UHRF1 ctr MBD2	MBD2 confirm
Cc1ccc(-c2csc3nc4cc(C(=O)NC5CCC(O)CC5)ccc4c(=O)n23)cc1 (configuration not stated)	1	14*	20	4	13	13	8
COc1cc(OC)c(-c2c3cc(O)c(=O)cc-3oc3cc(O)c(O)cc23)cc1OC	84*	15*	-3	-18	-5	-38	-10
O=C(COC(=O)CN1C(=O)c2ccccc2C1=O)Nc1ccccc1[N+](=O)[O-]	1	19*	24*	/	6	3	2
COC(=O)C1CN(Cc2cn(CCC3OCCO3)nn2)CCS(=O)(=O)N1Cc1ccc(OC)cc1 (configuration not stated)	5	7	12	/	-6	/	/
COc1cc(OC)cc(-c2oc3cccnc3c2C#CCCO)c1	1	21*	2	10	4	2	0
CC(C)NS(=O)(=O)c1ccc(OCC(=O)N2CCCC2)c(Cl)c1	-4	24*	-1	-1	4	4	6
CCN1CCN(CC(O)COCC2COc3ccccc3O2)CC1 (configuration not stated)	-1	16*	16	-1	11	6	0
COc1cccc2c1C(=O)c1c(O)c3c(c(O)c1C2=O)C[C@@](O)(C(C)=O)C[C@@H]3O[C@H]1C[C@H](N)[C@H](O)[C@H](C)O1	4	107*	91*	/	9	98*	110*
COC(=O)[C@]12C[C@H](CC(=O)N3CCC(c4ccccc4)CC3)C(=O)N(Cc3cccc4ccccc34)C1=C[C@H](C(C)C)O[C@@H]2C1CC1	-1	4	1	/	-2	/	/
COc1cccc2c1C(=O)c1c(O)c3c(c(O)c1C2=O)CC(O)(C(=O)CO)CC3OC1CC(N(C)C)C(O)C(C)O1 (configuration not stated)	13	113*	97*	/	0	99*	111*
O=C(Nc1nnc(SCc2ccc(F)cc2)s1)C1Cc2ccccc2CN1C(=O)c1ccco1 (configuration not stated)	0	0	0	14	1	/	/
CC1CCC(NCc2ccco2)CC1 (configuration not stated)	1	18*	2	-4	-4	0	6
C(#CC1=CCCCC1)CNCc1ccccc1	-1	2	1	/	-1	/	/
COCc1[nH]nc2c1C(c1ccc3c(c1)OCO3)N(Cc1ccccc1)C2=O (configuration not stated)	-1	-6	-1	/	3	/	/
CCCCNc1c(-c2ccc(OC)c(SC(C)CC)c2)nc2ccc(C)cn12 (configuration not stated)	1	14*!	-2	/	-3	9	3
COC(=O)[C@H]1C[C@@]2(N3CCCCC3)c3ccccc3N(C(=O)OC(C)(C)C)[C@H]2N1C(=O)OC(C)(C)C	3	-3	-1	/	-2	/	/
COc1ccc(-c2sc3ccccc3c2/C=C/c2ccc(N)cc2)cc1	-4	-1	-1	/	4	/	/
O=C(O)c1cccc2c3c([nH]c12)CCCC3	-3	18*	0	-1	-1	5	2
COC(=O)[C@]12C[C@H](CC(=O)N3CCCCC3)C(=O)N(CCC3=CCCCC3)C1=C[C@H](C1CCCC1)O[C@@H]2C	0	9	5	/	-6	/	/
Cc1nn(CCc2n[nH]c(=S)n2-c2ccc(F)cc2)c(C)c1[N+](=O)[O-]	-2	73*	0	2	3	8	2
CN(CCCOC(=O)c1occ2ccccc12)C1CN(Cc2cn(Cc3ccccc3Cl)nn2)S(=O)(=O)C1 (configuration not stated)	0	9	2	/	-3	/	/
O=C(/C=C/c1cccc(Br)c1)N1CCN(c2ccccn2)CC1	-3	14*	35*	-2	0	4	3
CCCC(=O)Nc1cc(S(=O)(=O)N2CCOCC2)ccc1N1CCCCC1	3	1	3	/	-7	/	/
COc1cccc(C(=O)Nc2ccc(Oc3cccc(C(F)(F)F)c3)nc2)c1	4	14*	0	-5	5	5	0
Cc1ccc(SCC(=O)N2CCC(C(N)=O)CC2)cc1	-4	-6	-3	-1	-5	/	/
SMILES	LEDGF integ inh	MBD2 inh	UHRF1 MBD2 ctr	core dimer inh	TDP2 inh	UHRF1 ctr MBD2	MBD2 confirm
O=C(OCCN1CCN(C2CN(Cc3cn(Cc4ccc([N+](=O)[O-])cc4)nn3)S(=O)(=O)C2)CC1)c1cc2ccccc2o1 (configuration not stated)	4	1	6	/	11	/	/
O=C(CCc1ccccc1)N[C@H]1[C@@H](OC(=O)C2CC2)CCC[C@@]12C(=O)N(Cc1ccccc1)c1ccccc12	1	1	0	/	-1	/	/
Cc1ccc(CNc2ccc(N3CCOCC3)cc2)s1	13	-3	-1	-6	9	/	/
COc1ccc2c(c1)c(/C=N/Nc1ccc(C(=O)O)cc1)c(C)n2C	7	15*	0	-20	-18	7	2
N#C/C(=C\c1ccncc1)C(=O)Nc1ccc(C(=O)O)cc1	9	-1	0	8	-23	/	/
Cc1c(CC(=O)O)c(=O)oc2c(C)c3occ(-c4ccc(Br)cc4)c3cc12	3	30*	1	16	15	0	3
CCc1nc2c(OCc3cccc(OC)c3)cccn2c1N(C)C(=O)c1ccccc1F	-2	26*	-2	/	-2	3	1
CCc1ccc(S(=O)(=O)/N=C2\C=C(NS(=O)(=O)c3ccccc3)C(=O)c3ccccc32)cc1	11	-13	-2	/	18	/	/
O=C(Cn1cc(COc2cccc([N+](=O)[O-])c2)nn1)c1ccc(O)cc1	6	13*	21*	/	2	11	9
NS(=O)(=O)c1ccc(CCNC(=O)CCS(=O)(=O)c2ccc(Br)cc2)cc1	0	17*	29*	/	8	44*	30*
CC(C)CN1C(=O)C[C@@]2(C(=O)N(C)c3ccc(NC(=O)c4cc(F)ccc4F)cc32)C1c1ccccc1 (some centres not stated)	3	8	8	/	4	/	/
O=C(CSc1nnc(-c2ccncc2)n1Cc1ccco1)c1ccc(Cl)cc1	-3	0	0	14	-5	/	/
CNc1c2cccc(C)c2nc2c(C(=O)NCCN(C)C)cccc12	8	91*	61*	/	-2	55*	103*
CC(C)(C)NC(=O)NC(=O)CSc1nnc(COc2ccccc2Cl)o1	3	21*	31*	8	-14	10	3
Cc1cccc(NC(=O)COc2ccc3c(c2)CCC3)n1	4	-1	2	/	-12	/	/
CCN=C1NC(c2ccc(Cl)cc2)C(C(=O)OC)=C(C)N1Cc1cccc(C(F)(F)F)c1 (configuration not stated)	-1	2	1	/	-2	/	/
CCCCn1c(N)c(N(CC(C)C)C(=O)C(C)SCc2nc3sc(C)c(C)c3c(=O)[nH]2)c(=O)[nH]c1=O (configuration not stated)	-2	20*	0	-1	-6	6	0
CCOC(=O)[C@]12CCC=C1N(Cc1ccco1)C(=O)[C@H](CC(=O)N1CCC(c3ccccc3)CC1)C2	-1	15*	10	/	-5	7	10
